Reference: ChEMBL document CHEMBL1152814, “Novel cyano- and amidinobenzothiazole derivatives: synthesis, antitumor evaluation, and X-ray and quantitative structure-activity relationship (QSAR) analysis” (J Med Chem, 2009)
pIC50: −log10 of the molar value. Activity calls are given as the source filed them. The rule behind the calls is not given here.

Experiments:
[1] = Antiproliferative activity against human WI38 cells after 72 hrs by MTT assay; type: cell-based; details: WI-38, 72 h
Method in brief: (§1)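 Monolayers in DMEM with 10% FBS, 2 mM L-glutamine, penicillin/streptomycin, 37 °C, 5% CO2. Seeded at 3 × 10³ to 6 × 10³ cells/well on day 0. Agents added the next day in five 10-fold dilutions (10^-8–10^-4 mol/L), with a DMSO solvent control (max 0.25%). MTT read at 570 nm after 72 h. Quadruplicate points, three experiments. IC50 is the concentration giving 50% growth inhibition.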

SW-620 = test: Antiproliferative activity against human SW620 cells after 72 hrs by MTT assay; type: functional, cell-based; details: SW-620, 72 h; method in brief: as §1
NCI-H460 [2] = test: Antiproliferative activity against human H460 cells after 72 hrs by MTT assay; type: functional, cell-based; details: NCI-H460, 72 h; method in brief: as §1
HeLa = test: Antiproliferative activity against human HeLa cells after 72 hrs by MTT assay; type: functional, cell-based; method in brief: as §1
MCF7 = test: Antiproliferative activity against human MCF7 cells after 72 hrs by MTT assay; type: functional, cell-based; details: MCF7, 72 h; method in brief: as §1
MIA PaCa-2 = test: Antiproliferative activity against human MIAPaCa2 cells after 72 hrs by MTT assay; type: functional, cell-based; details: MIA PaCa-2, 72 h; method in brief: as §1
HEp-2 = test: Antiproliferative activity against human Hep2 cells after 72 hrs by MTT assay; type: functional, cell-based; details: HEp-2, 72 h; method in brief: as §1
NCI-H460 [3] = test: Cell cycle arrest in human H460 cells assessed as increase in percentage of cells in sub-G1 phase at 5 to 50 uM after 48 hrs using propidium iodide staining by FACS; type: functional, cell-based
Method in brief: (§2)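 H 460 cells seeded at 2 × 10⁵/well and treated after overnight incubation with 5, 10 or 50 µM for 24 or 48 h. Attached and floating cells were pooled, fixed in 70% ethanol, treated with 0.2 µg/µL RNase A (37 °C, 15 min) and stained with 50 µg/mL propidium iodide. Flow cytometry counted 20000 events, in duplicate across two independent experiments.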

NCI-H460 [4] = test: Induction of apoptosis in human H460 cells assessed as viable cells at 10 uM after 48 hrs using annexin V staining by FACS; type: functional; details: NCI-H460, 48 h, read-out: Activity
Method in brief: (§3)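 H 460 cells seeded at 2 × 10⁵/well and exposed for 48 h (5, 10 or 50 µM) against a vehicle control. Floating and attached cells were pooled and washed in binding buffer (10 mM HEPES, 140 mM NaCl, 2.5 mM CaCl2, pH 7.4). They were stained 20 min with annexin V Alexa Fluor 488 and 1 µg/mL 7-AAD, then read by flow cytometry. Quadrants: viable, early apoptotic, late apoptotic.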

NCI-H460 [5] = test: Induction of apoptosis in human H460 cells assessed as complete cell death at 50 uM after 48 hrs; type: functional, cell-based
NCI-H460 [6] = test: Induction of apoptosis in human H460 cells assessed as viable cells at 5 uM after 48 hrs using annexin V staining by FACS; type: functional; details: NCI-H460, 48 h, read-out: Activity; method in brief: as §3
NCI-H460 [7] = test: Induction of apoptosis in human H460 cells assessed as early apoptotic cells at 5 uM after 48 hrs using annexin V staining by FACS; type: functional; method in brief: as §3
NCI-H460 [8] = test: Induction of apoptosis in human H460 cells assessed as late apoptotic cells at 5 uM after 48 hrs using annexin V staining by FACS; type: functional; method in brief: as §3
NCI-H460 [9] = test: Induction of apoptosis in human H460 cells assessed as early apoptotic cells after 48 hrs using annexin V staining by FACS; type: functional, cell-based; method in brief: as §3
NCI-H460 [10] = test: Cell cycle arrest in human H460 cells assessed as increase in percentage of cells in sub-G1 phase at 5 to 50 uM after 24 hrs using propidium iodide staining by FACS; type: functional, cell-based; method in brief: as §2
NCI-H460 [11] = test: Induction of apoptosis in human H460 cells at 50 uM after 24 hrs; type: functional
NCI-H460 [12] = test: Cell cycle arrest in human H460 cells assessed as reduction of percentage of cells in S phase at 5 to 50 uM after 24 hrs using propidium iodide staining by FACS; type: functional, cell-based; method in brief: as §2
NCI-H460 [13] = test: Induction of apoptosis in human H460 cells assessed as late apoptotic cells after 48 hrs using annexin V staining by FACS; type: functional, cell-based; method in brief: as §3
NCI-H460 [14] = test: Induction of apoptosis in human H460 cells assessed as late apoptotic cells at 10 uM after 48 hrs using annexin V staining by FACS; type: functional; method in brief: as §3
NCI-H460 [15] = test: Induction of apoptosis in human H460 cells assessed as early apoptotic cells at 10 uM after 48 hrs using annexin V staining by FACS; type: functional; method in brief: as §3
NCI-H460 [16] = test: Induction of apoptosis in human H460 cells assessed as viable cells after 48 hrs using annexin V staining by FACS; type: functional, cell-based; method in brief: as §3
NCI-H460 [17] = test: Cell cycle arrest in human H460 cells assessed as reduction of percentage of cells in S phase at 5 to 50 uM after 48 hrs using propidium iodide staining by FACS; type: functional, cell-based; method in brief: as §2

| SMILES | pIC50 [1] | pIC50 (SW-620) | pIC50 (NCI-H460 [2]) | pIC50 (HeLa) | pIC50 (MCF7) | pIC50 (MIA PaCa-2) | also measured |
| --- | --- | --- | --- | --- | --- | --- | --- |
| CC(C)NC(=N)c1ccc2nc(NC(=O)c3ccccc3Cl)sc2c1 | 4.21 | 4.35 | 4.23 | 4.64 | 4.80 | 4.35 |  |
| CC(C)NC(=N)c1ccc2nc(NC(=O)c3ccccc3)sc2c1 | < 4.00 | 4.52 | 4.82 | 4.80 | 4.66 | 4.42 |  |
| CC(C)NC(=N)c1ccc(Nc2nc3ccc(C(=N)NC(C)C)cc3s2)cc1 | 4.04 | 4.74 | 4.80 | 4.74 | 5.22 | 4.52 |  |
| Cc1cccnc1Nc1nc2ccc(C3=NCCN3)cc2s1 |  | 5.70 | 5.70 | 5.52 | 5.70 | 5.52 |  |
| c1cnc(Nc2nc3ccc(C4=NCCN4)cc3s2)nc1 | 5.77 | 5.77 | 5.80 | 5.85 | 5.77 | 5.74 |  |
| CC(C)NC(=N)c1ccc2nc(NC(=O)c3ccc(F)cc3)sc2c1 | < 4.00 | 4.46 | 4.66 | 4.89 | 4.89 | 4.49 |  |
| Cc1ccnc(Nc2nc3ccc(C(=N)NC(C)C)cc3s2)c1 | 4.90 | 5.52 | 5.70 | 5.40 | 5.70 | 5.52 |  |
| Clc1ccc(Nc2nc3ccc(C4=NCCN4)cc3s2)nc1 | 6.00 | 5.89 | 5.82 | 6.00 | 5.85 | 5.80 |  |
| Cc1cccnc1Nc1nc2ccc(C#N)cc2s1 | 5.64 | 5.52 |  | < 5.00 | < 5.00 | 5.52 | pIC50 (HEp-2): < 5.00 |
| Cc1cccc(Nc2nc3ccc(C(=N)NC(C)C)cc3s2)n1.Cl.Cl | 4.72 | 5.05 | 5.52 | 5.40 | 5.52 | 5.52 | Activity (NCI-H460 [3]): Active; viability at 10 µM (NCI-H460 [4]): 77.7%; Activity (NCI-H460 [5]): Active; viability at 5 µM (NCI-H460 [6]): 83.1%; Activity (NCI-H460 [7]): 12.24%; Activity (NCI-H460 [8]): 3.37%; Activity (NCI-H460 [9]): Dose-dependent effect; Activity (NCI-H460 [10]): Active; Activity (NCI-H460 [11]): 40%; Activity (NCI-H460 [12]): Active; Activity (NCI-H460 [13]): Dose-dependent effect; Activity (NCI-H460 [14]): 3.75%; Activity (NCI-H460 [15]): 16.43%; Activity (NCI-H460 [16]): Dose-dependent effect; Activity (NCI-H460 [17]): Active |
| Cc1cccc(Nc2nc3ccc(C4=NCCN4)cc3s2)n1.Cl.Cl | 5.70 | 5.70 | 5.70 | 5.70 | 5.70 | 5.70 | Activity (NCI-H460 [3]): Active; viability at 10 µM (NCI-H460 [4]): 67.7%; Activity (NCI-H460 [9]): Dose-dependent effect; Activity (NCI-H460 [10]): Active; Activity (NCI-H460 [12]): Active; Activity (NCI-H460 [13]): Dose-dependent effect; Activity (NCI-H460 [14]): 5.58%; Activity (NCI-H460 [15]): 24.05%; Activity (NCI-H460 [16]): Dose-dependent effect; Activity (NCI-H460 [17]): Active |
